Measurements collected from several papers.
Each line is one published result; the experiments were not run side by side.
Target: Phosphatidylinositol 4,5-bisphosphate 3-kinase catalytic subunit delta isoform (PIK3CD, Homo sapiens, UniProt O00329)
Residues used in one study (O00329 1-1044): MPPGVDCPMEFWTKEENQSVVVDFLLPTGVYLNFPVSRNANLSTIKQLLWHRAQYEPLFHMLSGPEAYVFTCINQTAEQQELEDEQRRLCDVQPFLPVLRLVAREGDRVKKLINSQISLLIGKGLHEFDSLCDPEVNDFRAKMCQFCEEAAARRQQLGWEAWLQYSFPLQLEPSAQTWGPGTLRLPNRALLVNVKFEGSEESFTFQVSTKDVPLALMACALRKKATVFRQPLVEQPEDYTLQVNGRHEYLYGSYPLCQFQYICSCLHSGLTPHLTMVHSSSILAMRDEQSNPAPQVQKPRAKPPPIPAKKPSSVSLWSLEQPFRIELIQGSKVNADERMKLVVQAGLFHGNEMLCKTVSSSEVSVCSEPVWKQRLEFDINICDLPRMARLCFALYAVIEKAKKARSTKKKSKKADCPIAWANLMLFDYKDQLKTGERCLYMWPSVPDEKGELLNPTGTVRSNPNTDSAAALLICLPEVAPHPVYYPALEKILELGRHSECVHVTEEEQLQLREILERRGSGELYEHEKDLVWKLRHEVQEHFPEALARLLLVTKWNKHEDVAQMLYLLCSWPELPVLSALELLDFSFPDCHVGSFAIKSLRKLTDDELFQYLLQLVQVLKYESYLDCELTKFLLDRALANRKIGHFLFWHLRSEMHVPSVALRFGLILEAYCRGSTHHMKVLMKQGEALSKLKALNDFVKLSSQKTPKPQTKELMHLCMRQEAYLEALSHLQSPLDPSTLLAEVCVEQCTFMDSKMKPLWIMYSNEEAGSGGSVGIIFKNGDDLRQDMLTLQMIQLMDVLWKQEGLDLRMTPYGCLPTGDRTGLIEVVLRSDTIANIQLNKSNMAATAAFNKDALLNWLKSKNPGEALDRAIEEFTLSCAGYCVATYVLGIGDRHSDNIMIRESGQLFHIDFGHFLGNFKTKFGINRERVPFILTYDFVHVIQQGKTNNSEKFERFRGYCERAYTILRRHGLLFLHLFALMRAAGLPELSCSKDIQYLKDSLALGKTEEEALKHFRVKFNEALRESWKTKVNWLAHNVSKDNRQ

SMILES	test	conditions	quantity	result
Cc1ccc(C(=O)Nc2ccc(CN3CCN(C)CC3)c(C(F)(F)F)c2)cc1C#Cc1cnc2cccnn12	enzyme activity, inhibitor	23.5 nM	remaining activity	83%
O=C(CSc1nc2nccnc2c(=O)n1CCc1ccccc1)Nc1ccccc1	enzyme activity, inhibitor	10 µM	inhibition	< 20%
CN(CCCC(F)(F)F)c1nccc(-c2cnn3ncccc23)n1	binding	1 µM	remaining binding	100%
CS(=O)(=O)Nc1cc(-c2ccc3ncnc(Nc4ccc(F)c(Cl)c4)c3c2)cnc1Cl	enzyme activity, inhibitor, FRET	10 µM	inhibition	90 to 100%
CO[C@@H](C)c1c(Nc2ccc([C@@H](N(C)C(=O)C3CCS(=O)(=O)CC3)C(F)(F)F)cc2)cnc2cc(Cl)nn12	cell-free assay, competition with immobilised ligand	1 µM	remaining binding	87%
Cc1ccc(C(=O)NCc2ccsc2)cc1C#Cc1cn(C(C)C)c2ncnc(N)c12	enzyme activity, inhibitor	1 µM	activity vs control	98%
CC(C)(O)c1cncc(-c2nc3ccc(F)cc3n2C2CC2)c1	cell-free assay, competition with immobilised ligand	1 µM	remaining binding	100%
CC(C)CCn1c(SCC(=O)Nc2ccccc2C(F)(F)F)nc2nccnc2c1=O	enzyme activity, inhibitor	10 µM	inhibition	< 20%
Nc1ncnc2occ(-c3ccc(NC(=O)Nc4cc(C(F)(F)F)ccc4F)cc3)c12	cell-free assay, inhibitor	20 µM	remaining signal	69%
